According to ChEMBL document CHEMBL1137078, “Carbamoylphosphonates, a new class of in vivo active matrix metalloproteinase inhibitors. 1. Alkyl- and cycloalkylcarbamoylphosphonic acids” (J Med Chem, 2004):
Active and inactive are the calls of the source. The rule behind the calls is not given here.

What was measured:
[1] = molecular target: Matrix metalloproteinase-9 (Homo sapiens, UniProt P14780); test: In vitro inhibitory activity against recombinant matrix metalloprotease-9 was determined
In short: (§1)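 Commercial recombinant MMP-1, -2, -3, -8 or -9 at four levels (1-50 ng) incubated 3 h with their respective substrates. Compounds at four to six concentrations (0.1-100 µM). Colorimetric change read on an ELISA reader. IC50 calculated from the kinetic data.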

Interstitial collagenase = molecular target: T1, Interstitial collagenase (Homo sapiens, UniProt P03956); test: In vitro inhibitory activity against recombinant matrix metalloprotease-1 was determined; in short: as §1
T1 sequence (P03956 whole entry): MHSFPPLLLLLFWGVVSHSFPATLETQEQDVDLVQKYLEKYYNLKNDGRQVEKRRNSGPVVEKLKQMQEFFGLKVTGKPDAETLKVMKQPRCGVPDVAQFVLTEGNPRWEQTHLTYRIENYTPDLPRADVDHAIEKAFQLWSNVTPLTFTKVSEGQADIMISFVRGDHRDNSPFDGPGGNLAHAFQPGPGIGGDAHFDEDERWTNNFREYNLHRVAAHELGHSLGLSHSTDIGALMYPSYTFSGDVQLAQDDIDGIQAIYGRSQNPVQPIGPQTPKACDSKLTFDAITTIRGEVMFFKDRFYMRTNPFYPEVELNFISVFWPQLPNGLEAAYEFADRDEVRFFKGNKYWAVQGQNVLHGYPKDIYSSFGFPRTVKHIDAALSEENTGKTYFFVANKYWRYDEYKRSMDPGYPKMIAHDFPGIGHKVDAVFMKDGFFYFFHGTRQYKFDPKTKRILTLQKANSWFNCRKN

Stromelysin-1 = Stromelysin-1 (Homo sapiens, UniProt P08254); test: In vitro inhibitory activity against recombinant matrix metalloprotease-3 was determined; in short: as §1
NIH3T3 = test: In vitro inhibition of invasion of NIH 3T3 cells across the reconstituted basement membrane by the compound at 50 uM concentration in Boyden chamber chemoinvasion assay; Inactive; format: functional, cell-based; settings: Mus musculus
[2] = molecular target: 72 kDa type IV collagenase (Homo sapiens, UniProt P08253); test: In vitro inhibitory activity against recombinant matrix metalloprotease-2 was determined; in short: as §1
Neutrophil collagenase = Neutrophil collagenase (Homo sapiens, UniProt P22894); test: In vitro inhibitory activity against recombinant matrix metalloprotease-8 was determined; in short: as §1
B16-F10 = test: Inhibition of lung metastasis formation after 3 weeks treatment with 50 mg/kg of compound in mice injected with 50000 B16F10 tumor cells into the tail vein; format: functional; settings: Mus musculus, 504 h
In short: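 Experimental metastasis in mice: 50 000 B16F10 melanoma cells injected into the tail vein. Compound given ip daily at 50 mg/kg for 3 weeks. Mice sacrificed at day 21, lungs fixed, and surface tumor foci counted. Value is % inhibition of lung metastasis formation.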

Homo sapiens = organism: Homo sapiens; test: In vitro inhibition of endothelial capillary tube formation by the compound at 50 uM concentration; format: functional
In short: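 Endothelial cells plated on a thin Matrigel layer with angiogenic factor (bFGF/VEGF), incubated 4-6 h to form tubelike structures. Compounds added at 5 concentrations (100, 50, 25, 10, 5 µM). Tube formation quantified by image analysis. Value is % inhibition at 50 µM.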

Chain of Neutrophil collagenase (P22894 whole entry): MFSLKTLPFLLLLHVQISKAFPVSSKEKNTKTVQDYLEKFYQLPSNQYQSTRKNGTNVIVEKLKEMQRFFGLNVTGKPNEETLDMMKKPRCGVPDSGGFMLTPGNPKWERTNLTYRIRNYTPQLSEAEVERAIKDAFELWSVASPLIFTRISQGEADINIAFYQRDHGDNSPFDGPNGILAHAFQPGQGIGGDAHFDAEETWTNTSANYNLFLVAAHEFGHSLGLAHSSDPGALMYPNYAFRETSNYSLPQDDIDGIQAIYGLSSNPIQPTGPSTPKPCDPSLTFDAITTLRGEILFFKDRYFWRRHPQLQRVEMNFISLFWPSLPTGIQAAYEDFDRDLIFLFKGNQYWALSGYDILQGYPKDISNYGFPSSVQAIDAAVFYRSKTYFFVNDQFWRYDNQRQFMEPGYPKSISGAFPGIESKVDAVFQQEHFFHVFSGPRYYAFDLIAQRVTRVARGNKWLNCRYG
Chain of 72 kDa type IV collagenase (P08253 whole entry): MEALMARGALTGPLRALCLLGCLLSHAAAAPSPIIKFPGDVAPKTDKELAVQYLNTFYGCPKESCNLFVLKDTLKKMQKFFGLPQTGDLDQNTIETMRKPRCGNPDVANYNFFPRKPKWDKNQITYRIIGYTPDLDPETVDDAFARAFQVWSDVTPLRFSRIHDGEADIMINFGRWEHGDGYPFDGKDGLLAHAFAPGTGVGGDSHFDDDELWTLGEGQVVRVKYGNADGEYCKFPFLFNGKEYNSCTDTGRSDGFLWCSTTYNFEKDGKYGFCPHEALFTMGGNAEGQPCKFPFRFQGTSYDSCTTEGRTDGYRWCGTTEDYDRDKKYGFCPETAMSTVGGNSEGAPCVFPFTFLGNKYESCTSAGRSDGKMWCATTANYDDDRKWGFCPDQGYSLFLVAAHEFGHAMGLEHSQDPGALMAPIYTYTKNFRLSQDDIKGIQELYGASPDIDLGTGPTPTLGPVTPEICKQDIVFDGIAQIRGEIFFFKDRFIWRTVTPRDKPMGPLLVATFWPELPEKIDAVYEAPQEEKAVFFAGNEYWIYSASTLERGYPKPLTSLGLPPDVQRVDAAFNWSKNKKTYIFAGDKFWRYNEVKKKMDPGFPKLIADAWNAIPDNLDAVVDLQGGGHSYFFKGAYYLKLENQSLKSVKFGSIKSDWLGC
Chain of Stromelysin-1 (P08254 whole entry): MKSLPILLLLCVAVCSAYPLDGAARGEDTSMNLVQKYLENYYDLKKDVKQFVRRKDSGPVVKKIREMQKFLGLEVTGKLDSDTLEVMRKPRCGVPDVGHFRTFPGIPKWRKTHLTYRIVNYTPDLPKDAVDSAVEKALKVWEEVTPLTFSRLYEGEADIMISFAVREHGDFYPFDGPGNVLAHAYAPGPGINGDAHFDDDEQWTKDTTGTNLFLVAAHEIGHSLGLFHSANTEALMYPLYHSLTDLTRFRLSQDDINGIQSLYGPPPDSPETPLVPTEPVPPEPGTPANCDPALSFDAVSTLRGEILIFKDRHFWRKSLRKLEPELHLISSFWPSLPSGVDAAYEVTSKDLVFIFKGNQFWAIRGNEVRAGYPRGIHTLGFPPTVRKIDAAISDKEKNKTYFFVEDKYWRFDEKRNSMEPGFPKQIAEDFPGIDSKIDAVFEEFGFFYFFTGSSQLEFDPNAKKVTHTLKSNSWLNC
Chain of Matrix metalloproteinase-9 (P14780 whole entry): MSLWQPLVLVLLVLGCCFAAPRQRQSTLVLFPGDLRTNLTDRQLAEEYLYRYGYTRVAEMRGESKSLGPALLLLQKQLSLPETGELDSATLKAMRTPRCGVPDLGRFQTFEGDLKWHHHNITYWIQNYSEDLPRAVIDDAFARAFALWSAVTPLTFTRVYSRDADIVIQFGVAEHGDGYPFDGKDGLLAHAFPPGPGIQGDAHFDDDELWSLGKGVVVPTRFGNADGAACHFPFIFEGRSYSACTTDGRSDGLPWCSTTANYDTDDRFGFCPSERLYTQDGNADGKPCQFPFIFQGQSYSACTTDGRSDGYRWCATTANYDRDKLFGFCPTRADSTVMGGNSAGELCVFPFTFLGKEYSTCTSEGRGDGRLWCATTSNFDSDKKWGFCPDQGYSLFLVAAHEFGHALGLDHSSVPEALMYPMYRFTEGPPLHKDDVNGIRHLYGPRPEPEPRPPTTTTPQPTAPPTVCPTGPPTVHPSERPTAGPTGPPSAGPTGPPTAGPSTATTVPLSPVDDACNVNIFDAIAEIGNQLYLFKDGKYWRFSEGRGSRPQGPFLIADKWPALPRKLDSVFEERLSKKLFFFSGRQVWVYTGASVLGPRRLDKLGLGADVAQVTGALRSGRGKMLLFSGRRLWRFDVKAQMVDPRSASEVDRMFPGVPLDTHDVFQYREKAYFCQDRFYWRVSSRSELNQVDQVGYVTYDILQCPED

| Compound | IC50 [1] [µM] | IC50 (Interstitial collagenase) [µM] | IC50 (Stromelysin-1) [µM] | inhibition (NIH3T3) | IC50 [2] [µM] | IC50 (Neutrophil collagenase) [µM] | inhibition in vivo at 50 mg/kg (B16-F10) [%] | inhibition (Homo sapiens) [%] |
| --- | --- | --- | --- | --- | --- | --- | --- | --- |
| CC(C)CCNC(=O)P(=O)(O)O.NC1CCCCC1 | > 100 | > 100 | > 100 | inactive | 30 | 50 | – | – |
| CNC(=O)P(=O)(O)O [(METHYLAMINO)CARBONYLPHOSPHONIC ACID] | > 100 | > 100 | 90 | – | 0.02 | 20 | 55 | – |
| CCCNC(=O)P(=O)(O)O [(PROPYLAMINO)CARBONYLPHOSPHONIC ACID] | 20 | 20 | 50 | – | 0.3 | > 100 | – | – |
| CCC(CC)NC(=O)P(=O)(O)O | > 100 | 80 | > 100 | – | 3 | 10 | – | – |
| CCC(C)NC(=O)P(=O)(O)O (configuration not stated) | > 100 | 40 | 80 | – | 3 | > 100 | – | 20 |
| O=C(NC1CCCCCC1)P(=O)(O)O [(CYCLOHEPTYLAMINO)CARBONYLPHOSPHONIC ACID] | > 100 | > 100 | > 100 | – | 4 | > 100 | 69 | 45 |
| O=C(NC1CCCCCCC1)P(=O)(O)O [(CYCLOOCTYLAMINO)CARBONYLPHOSPHONIC ACID] | > 100 | > 100 | > 100 | – | 1 | 4 | – | 25 |
| O=C(NCCc1ccccc1)P(=O)(O)O [PHENETHYLCARBAMOYLPHOSPHONIC ACID] | > 100 | 80 | 90 | – | 20 | > 100 | – | – |
| CCCCNC(=O)P(=O)(O)O [SODIUM HYDROGEN (BUTYLAMINO)CARBONYLPHOSPHONATE] | > 100 | 25 | > 100 | – | 2 | > 100 | – | 20 |
| CCNC(=O)P(=O)(O)O [(ETHYLAMINO)CARBONYLPHOSPHONIC ACID] | 3 | 50 | 100 | – | 5 | 30 | – | – |
| CCOP(=O)(O)C(=O)NC1CCCCC1 [LITHIUM ETHYL (CYCLOHEXYLAMINO)CARBONYLPHOSPHONATE] | > 100 | 1.5 | > 100 | – | 30 | > 100 | – | – |
| CC(C)NC(=O)P(=O)(O)O [(ISOPROPYLAMINO)CARBONYLPHOSPHONIC ACID] | 2 | 50 | > 100 | – | 1 | 50 | 40 | 55 |
| O=C(NC1CCCCC1)P(=O)(O)O [(CYCLOHEXYLAMINO)CARBONYLPHOSPHONIC ACID] | > 100 | 0.1 | 3 | – | – | > 100 | 37 | 50 |
| O=C(NC1CCC1)P(=O)(O)O [(CYCLOBUTYLAMINO)CARBONYLPHOSPHONIC ACID] | > 100 | > 100 | > 100 | – | 0.15 | 0.04 | 60 | – |
| O=C(NC1CC1)P(=O)(O)O [(CYCLOPROPYLAMINO)CARBONYLPHOSPHONIC ACID] | > 100 | > 100 | > 100 | – | 0.5 | 0.2 | – | – |
| O=C(N1CCCCC1)P(=O)(O)O | 0.5 | 70 | 90 | inactive | 1 | > 100 | – | – |
| CC(C)CNC(=O)P(=O)(O)O.NC1CCCCC1 [CYCLOHEXANAMINIUM HYDROGEN (ISOBUTYLAMINO)CARBONYLPHOSPHONATE] | > 100 | 40 | > 100 | inactive | > 100 | 1 | – | – |
| O=C(NCC1CCCCC1)P(=O)(O)O [CYCLOHEXYLMETHYLCARBAMOYLPHOSPHONIC ACID] | – | 30 | 1 | – | – | 80 | 69 | 53 |
| O=C(NC1CCCC1)P(=O)(O)O [(CYCLOPENTYLAMINO)CARBONYLPHOSPHONIC ACID] | > 100 | 0.5 | > 100 | – | – | > 100 | 72 | 70 |
| CCCCN(CCCC)C(=O)P(=O)(O)O [(DIBUTYLAMINO)CARBONYLPHOSPHONIC ACID] | > 100 | 70 | 30 | inactive | 50 | 90 | – | – |
| CCN(CC)C(=O)P(=O)(O)O [(DIETHYLAMINO)CARBONYLPHOSPHONIC ACID] | > 100 | 30 | 30 | inactive | 1 | 70 | – | – |
| O=C(N1CCOCC1)P(=O)(O)O | > 100 | 50 | 1 | inactive | > 100 | 30 | – | – |
